Rows were chosen to be rich in hits. Some 4.3% of all compounds tested hit in one or more screens of this group.
ALR inh: inhibitors of human ALR sulfhydryl oxidase, primary screen, biochemical, H2O2 detection, HRP-luminol luminescence, single point | AID 485317, 2010 | inhibition, % (no concentration beside the values) | FAD-linked sulfhydryl oxidase ALR (Homo sapiens), P55789 | hit rate 3.8% among 290,000 | purified ALR, DTT oxidation;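 active = mean replicate inhibition above about 79%, with every replicate also reaching it, limit read from the data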
SUMO HTRF inh: inhibitors of in vitro SUMOylation cascade, primary screen, biochemical, HTRF, uHTS | hit rate 0.36% among 290,000 | SUMO-conjugating enzyme UBC9 (Homo sapiens), P63279 | AID 2006, 2009 | inhibition, % at 35 µM | HTRF SUMOylation assay, SAE1/SAE2 + UBC9; in the data active = inhibition above about 50%, passing the limit was not always enough
PREPL inh: PREPL enzyme inhibitors, primary screen, biochemical, fluorescence polarization. recombinant PREPL, fluorescence polarization activity-based probe. inhibition, % at 5.96 µM. hit rate 0.68% among 320,000. AID 2751, 2010; in the data active = inhibition above about 43%
Target sequence (Q4J6C6 whole entry, looked up): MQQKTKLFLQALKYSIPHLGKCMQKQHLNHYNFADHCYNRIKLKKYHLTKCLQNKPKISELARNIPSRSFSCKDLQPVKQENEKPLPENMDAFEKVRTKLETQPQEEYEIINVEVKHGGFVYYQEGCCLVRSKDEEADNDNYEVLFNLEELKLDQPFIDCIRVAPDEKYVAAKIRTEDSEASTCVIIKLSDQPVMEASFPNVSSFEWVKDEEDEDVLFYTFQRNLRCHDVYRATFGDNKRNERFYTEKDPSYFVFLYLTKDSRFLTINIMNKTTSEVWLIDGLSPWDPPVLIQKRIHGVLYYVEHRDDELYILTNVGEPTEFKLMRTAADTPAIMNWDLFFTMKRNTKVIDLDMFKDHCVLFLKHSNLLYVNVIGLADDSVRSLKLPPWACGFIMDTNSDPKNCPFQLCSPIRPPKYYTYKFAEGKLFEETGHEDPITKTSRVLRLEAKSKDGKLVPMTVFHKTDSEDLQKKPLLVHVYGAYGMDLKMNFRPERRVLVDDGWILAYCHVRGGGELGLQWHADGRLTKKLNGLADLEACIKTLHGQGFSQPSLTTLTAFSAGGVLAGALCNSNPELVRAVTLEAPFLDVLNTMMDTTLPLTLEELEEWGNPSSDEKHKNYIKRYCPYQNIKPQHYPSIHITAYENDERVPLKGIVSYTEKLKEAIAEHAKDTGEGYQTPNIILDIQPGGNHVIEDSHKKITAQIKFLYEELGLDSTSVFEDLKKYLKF
UBC13 inh: UBC13 polyubiquitin chain formation inhibitors, primary screen, biochemical, TR-FRET, uHTS | hit rate 0.47% among 330,000 | Ubiquitin-conjugating enzyme E2 N (Homo sapiens), P61088 | inhibition, % at 20 µM; in the data active = inhibition above about 45%, passing the limit was not always enough
RBBP9 inhibitor: human RBBP9 inhibitors, primary screen, biochemical, fluorescence polarization, FP-Rh probe, HTS; recombinant RBBP9; Serine hydrolase RBBP9 (Homo sapiens), O75884; inhibition, % at 7.94 µM; hit rate 0.2% among 220,000;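 active = inhibition above the campaign mean of all tested compounds plus 3 SD, cut at about 14% in these data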
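Test system – recombinant human RBBP9 · Input – RBBP9 2.5 µM in dispensing solution, pre-mixing · Medium – Tris buffer pH 8.0, NaCl, Pluronic · Schedule – preincubation 30 min plus labeling 45 min at 25 °C · Measured by – fluorescence polarization · Measure – % inhibition · Controls – DMSO and no-protein wells · Replicates – one well per compound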
Rin1-Abl PPI inh: inhibitors of Rin1-Abl protein binding, primary screen, biochemical, TR-FRET. Tyrosine-protein kinase ABL1 (Homo sapiens) + Ras and Rab interactor 1 (Homo sapiens), …. hit rate 0.4% among 360,000. AID 588664, 2011. inhibition, % at 7.35 µM; in the data active = inhibition above about 5%, passing the limit was not always enough
Hits are given with their value; – = inactive; · = not tested or not shown.

SMILES	ALR inh	SUMO HTRF inh	PREPL inh	UBC13 inh	RBBP9 inhibitor	Rin1-Abl PPI inh
CC(N)C(=O)OC(C)(C)Cc1ccc(Cl)cc1 (centres undefined)	–	·	–	–	·	–
O=C(c1ccc(N2CCCCCC2)c([N+](=O)[O-])c1)N1CCC2(CC1)OCCO2	–	–	–	–	–	–
CC1(C)OC(c2ccccc2)=C/C(=C/C=C2C(=O)NC(=S)NC2=O)O1	87.6	–	–	–	–	·
NNC(=O)CN1C(=O)CN=C(c2ccccc2)c2cc(Br)ccc21	–	–	–	–	–	–
C/C(O)=C(\C#N)C(=O)Nc1cc(Br)ccc1Br	96.8	·	–	–	·	–
CCc1ccc(N2C(=O)NC(=O)/C(=C\C=C\c3ccco3)C2=O)cc1	97.8	–	–	–	–	–
O=C1CN=C(c2ccccc2)c2cc(Br)ccc2N1Cc1cc(=O)n2ccccc2n1	·	–	50.1	–	–	–
O=C1NC(=O)N(Cc2ccco2)C(=O)/C1=C/c1cccn1CCOc1ccccc1Cl	–	65.6	–	–	–	–
COc1ccc(-c2cc(=Nc3cccc(C(=O)O)c3)c3cc(C)ccc3o2)cc1	96.1	–	–	–	–	–
O=C(O)Cn1cc(/C=C2\C(=O)NC(=O)N(Cc3ccco3)C2=O)c2ccccc21	98.3	–	–	–	–	–
O=c1cccc2n1C[C@@H]1C[C@@H]2CN(CC(O)c2ccc([N+](=O)[O-])cc2)C1 (some centres undefined)	–	–	·	–	·	–
O=c1[nH]c(=O)n(Cc2ccc(F)cc2)c(O)c1/C=N/Nc1ccccc1	98.6	–	–	–	–	–
Cc1cc(C=C2C(=O)NC(=S)NC2=O)c(C)n1-c1ccc2c(c1)OCO2	–	78.6	–	–	–	–
O=C(O)CCCc1ccc(N(CCCl)CCCl)cc1	98.7	–	–	–	–	–
COc1cc2c(cc1O)C[C@H]1c3c(cc(O)c(OC)c3-2)CCN1C	98.1	·	–	–	·	–
c1ccc2[nH]c(CCN3CCCCC3)nc2c1	·	·	·	·	·	–
COC(=O)N(C)c1ccc(C(O)(C(=O)OC)C(F)(F)F)cc1 (centres undefined)	–	–	–	–	–	–
CCN(CC)c1ccc(/C=C2\C(=O)NC(=O)N(Cc3ccco3)C2=O)cc1	·	–	–	–	–	–
CC(C)c1ccc(N2C(=O)NC(=O)/C(=C/C=C/c3ccco3)C2=O)cc1	·	–	–	·	–	–
CCCCn1nnnc1C(c1cccs1)N1CCC2(CC1)C(=O)NCN2c1ccccc1 (centres undefined)	·	·	·	·	·	–
O=c1[nH]c(=O)n(Cc2ccc(F)cc2)c(O)c1C=NCCCO	–	–	–	–	–	–
N[C@@H](Cc1ccc(N(CCCl)CCCl)cc1)C(=O)O	–	·	–	–	·	–
O=c1[nH]c(=O)n(CCC2=CCCCC2)c(O)c1/C=N/Nc1cccc2ccccc12	–	–	–	–	–	–
CCC(C)n1c(O)c(C=NCCc2ccccc2)c(=O)[nH]c1=S (centres undefined)	·	–	–	–	–	–
COP(=S)(OC)c1c(C)nn(CCC#N)c1NC(=O)c1ccc(Cl)cc1	·	–	–	–	·	–
SMILES	ALR inh	SUMO HTRF inh	PREPL inh	UBC13 inh	RBBP9 inhibitor	Rin1-Abl PPI inh
O=C(N/N=C/C1C(=O)NC(=S)N(c2ccccc2)C1=O)c1cc(Br)c(O)c(Br)c1 (centres undefined)	–	–	–	–	–	–
CCOP(=O)(OCC)C(O)c1ccc(OC)c(OC)c1 (centres undefined)	98.8	–	–	–	–	–
Cc1oc(-c2ccc(Cl)cc2)nc1CS(=O)CC(=O)N1CCC2(CC1)OCCO2 (centres undefined)	98.5	–	–	–	–	–
CCC(C)n1c(O)c(/C=N/Nc2ccccc2)c(=O)[nH]c1=S (centres undefined)	99.9	–	–	–	–	–
O=C(NC1(C(F)(F)F)Oc2ccc(Cl)cc2O1)N1CCC2(CC1)OCCO2 (centres undefined)	99.2	–	–	–	–	–
Cc1oc(-c2ccccc2F)nc1CS(=O)CC(=O)N1CCC2(CC1)OCCO2 (centres undefined)	98.9	–	–	–	–	–
Cc1ccc(OC(=O)N(C)C[C@@H]2OCc3cnnn3CCCC(=O)N([C@H](C)CO)C[C@H]2C)cc1	·	·	·	·	·	–
CN1C(=O)C(Cc2cccc3ccccc23)C(=O)N(C)C1=O	–	–	–	–	–	–
N#C/C(N)=C(/N)C#N	98.5	·	–	–	·	–
N#CC(C#N)=Cc1ccc(O)c(O)c1	98.1	·	–	–	·	–
Cc1cc(C)cc(N2C(=O)NC(=O)/C(=C\C=C\c3ccco3)C2=O)c1	95.9	–	–	·	–	–
Cc1cc(/C=C2/C(=O)NC(=O)N(Cc3ccco3)C2=O)c(C)n1-c1ccccc1O	80.6	–	–	–	–	–
CC1=NN(c2ccccc2)C(=O)C1/C=C1/C(=O)NC(=O)N(c2cc(C)cc(C)c2)C1=O (centres undefined)	87.2	–	–	–	–	–
O=c1[nH]c(=O)n(CCC2=CCCCC2)c(O)c1/C=N/Nc1ccccc1	98.2	–	–	–	–	–
O=C1C2CCN(CC2)[C@@H]1Cc1ccc2ccccc2c1O	81.3	–	–	–	–	–
Cc1nc2ccccc2c(=O)n1-c1ccc(Cl)cc1[N+](=O)[O-]	–	–	–	–	–	–
CN1C(=O)C(C)(C2=CCCCC2)C(=O)NC1=S (centres undefined)	·	·	·	·	·	–
CC(C)(C)c1cc(C=C(C#N)C#N)cc(C(C)(C)C)c1O	–	·	–	–	·	–
O=C1NC(=O)N(Cc2ccccc2)C(=O)/C1=C\c1ccco1	–	–	–	–	–	–
COC(=O)C(O)(c1ccc2c(c1)CCCN2)C(F)(F)F (centres undefined)	96.6	–	–	–	–	–
O=c1[nH]c(=O)n(-c2ccccc2F)c(O)c1/C=C1\C=Nc2ccccc21	95.9	–	–	–	·	–
CCCCn1c(NS(=O)(=O)c2ccccc2)c(C(=O)OCC)c2nc3ccccc3nc21	–	100.1	–	·	–	–
COc1ccc(-n2c(O)c(/C=C3\C=Nc4ccc(Br)cc43)c(=O)[nH]c2=O)cc1	–	–	–	–	·	–
COc1ccc(-n2c(O)c(/C=C3\C=Nc4ccc(Br)cc43)c(=O)[nH]c2=O)c(OC)c1	96.9	–	–	–	·	–
CCOC(=O)c1c(N)n(CCN2CCCCC2)c2nc3ccccc3nc12	–	–	–	–	–	–
CCOP(=O)(Nc1ccc2c(c1)C(=NNC(N)=S)c1ccccc1-2)OCC	·	·	·	·	·	–
CN1CCc2cc(O)cc3c2[C@H]1Cc1ccc(O)c(O)c1-3	98.5	·	–	–	·	–
CC1=NN(c2ccccc2)C(=O)C1/C=C1\C(=O)NC(=O)N(c2cc(C)cc(C)c2)C1=O (centres undefined)	–	–	–	–	–	–

Screens (PubChem BioAssay)
